Sampled rows, rich in hits. Any-hit rate of the full collection: about 1.6%.
TPT1 inh: inhibitors of Candida albicans tRNA 2'-phosphotransferase TPT1 | recombinant caTPT1, FP RNA substrate dephosphorylation | inhibition, % at 5 µM | 0.81% of 300,000 active | AID 1962;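 active = inhibition above the mean of all tested compounds plus 3 SD, set per screening campaign, cut at about 24% in these data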;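 also: plate controls were DMSO alone for no effect and ferristatin control at 100 nM for full effect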
PKA-R2B activ: PKA-R2B complex activation | P22694+P31323 | PKA-R2B holoenzyme dissociation, Cy5-IP20 fluorescence polarization; R2B truncated from residue 108, S112A mutant; 0% DMSO only, 100% 113 µM cGMP | activation, % at 11.4 µM | 0.079% of 340,000 active;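 active = activation above a cutoff set at the mean over all compounds plus 3 SD, cut at about 18% in these data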;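 also: higher means more holoenzyme dissociation and a rise in polarization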
Target sequence (P31323 whole entry, looked up, other chains not shown, the tested form may be a part): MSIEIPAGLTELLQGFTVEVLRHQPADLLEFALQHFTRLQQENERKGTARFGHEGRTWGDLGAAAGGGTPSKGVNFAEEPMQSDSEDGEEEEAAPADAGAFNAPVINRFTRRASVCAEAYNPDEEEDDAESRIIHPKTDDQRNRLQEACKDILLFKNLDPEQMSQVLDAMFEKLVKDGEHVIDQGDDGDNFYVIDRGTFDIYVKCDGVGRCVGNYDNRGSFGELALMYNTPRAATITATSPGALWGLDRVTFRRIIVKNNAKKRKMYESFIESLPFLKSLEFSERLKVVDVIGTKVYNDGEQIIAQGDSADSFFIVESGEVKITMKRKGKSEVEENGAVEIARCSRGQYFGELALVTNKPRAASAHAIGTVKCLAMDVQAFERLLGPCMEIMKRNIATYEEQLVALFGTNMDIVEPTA
Rpn11 inh: blocks the human proteasome subunit Rpn11; human 26S proteasome, Ub4-pepOG fluorescence polarization; 20S core pre-blocked with epoxomicin; 0.59% of 360,000 active; O00487; AID 588493; calls only at 20 µM;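 active = inhibition at 20 µM, scaled to each plate's controls, above about 33%, limit read from the data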
PKA-R1A act: activators of PKA-R1A complex | P00514+P68181 | PKA-R1A dissociation, Cy5-IP20 fluorescence polarization; scaled: DMSO 0%, 113 µM cGMP 100% | activation, % at 11.4 µM | 0.083% of 340,000 active | AID 504707;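 active = percent activation above the mean of all tested compounds plus 3 SD, cut at about 19% in these data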;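 also: higher means more PKAc released from R1A so a rise in polarization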
CSN inh: inhibitors of human CSN-mediated cullin deneddylation; AID 651999; inhibition, % at 12.5 µM; Q92905; 0.38% of 360,000 active; Purified CSN, SCF-Nedd8-OG deneddylation, fluorescence polarization;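 active = pattern-corrected inhibition above about 35%, with an unprinted fluorescence ratio check between 0.5 and 1.5, limit read from the data, passing the limit was not always enough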;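 also: 0% = enzyme with substrate and 100% = substrate without enzyme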
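assay system = purified human Csn5 enzyme expressed in HEK293T cells | amount = 0.24 nM enzyme | buffer or medium = Tris/NaCl/DTT buffer, pH 7.5 | reagent = 10 nM SCFSkp2-Nedd8OG | compound = one concentration, 12.5 µM, 0.25% DMSO | times = 90 min reaction at room temperature | signal = FP | read-out basis = % inhibition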
HNF4A DNA FP: change in binding of human HNF4 alpha to DNA; P41235; HNF4a-FITC DNA binding, fluorescence polarization, 1 h; 0.3% of 360,000 active; activity change, % at 10 µM; in the data active = activity change above about 30%, passing the limit was not always enough
TPT1 inh confirm: confirmation of Candida albicans TPT1 inhibitors. inhibition, % at 5 µM. shares compounds with TPT1 inh. 74% of 2,400 active. recombinant caTPT1, fluorescence polarization, RNase T1 coupled;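 active = inhibition above the primary screen limit, the mean inhibition of all tested compounds plus 3 SD, cut at about 25% in these data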
RNase T1 inh: blocks Aspergillus oryzae RNase T1, a TPT1 counter-screen; RNase T1 cleavage, fluorescence polarization, 1536-well; 83% of 2,400 active; shares compounds with TPT1 inh; AID 2153; inhibition, % at 5 µM;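 active = inhibition above the solvent-only control well mean plus 3 SD, limit set per screening run, cut at about 23% in these data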;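 also: plate controls were DMSO wells with enzyme for no effect and wells without RNase T1 for full effect; inhibitors block cleavage so intact labeled substrate keeps polarization high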
Target sequence (P00651 whole entry, looked up): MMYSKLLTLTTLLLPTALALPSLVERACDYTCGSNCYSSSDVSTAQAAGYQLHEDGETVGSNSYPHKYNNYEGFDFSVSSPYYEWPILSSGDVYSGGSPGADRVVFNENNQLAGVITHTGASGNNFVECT
Rpn11 inh conf: Rpn11 inhibition confirmation, single concentration | shares compounds with Rpn11 inh | purified human 26S proteasome, Ub4-pepOG fluorescence polarization; proteasome pretreated with epoxomicin | inhibition, % at 20 µM | 29% of 1,900 active | AID 602318
MMP-2 inh: counter-screen for RPN11 inhibitors: inhibition of human MMP-2. recombinant MMP-2, FRET peptide cleavage fluorescence. AID 602330. shares compounds with Rpn11 inh. 4% of 1,900 active. inhibition, % at 20 µM;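 also: human MMP-2 activated beforehand with APMA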
Thrombin FP: thrombin (bovine) inhibition counter-screen | shares compounds with Rpn11 inh | bovine thrombin cleavage of Ub4-pepOG, fluorescence polarization | 13% of 1,900 active | inhibition, % at 20 µM;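 active = mean inhibition at least 40% at 20 µM, or signal 3 deviations below plate average, so some actives read negative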;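 also: plate controls were thrombin with DMSO for no effect and buffer wells lacking thrombin for full effect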
* marks the source's active call; other numbers are inactive results; i = inactive; . = no result shown; + = active, no number. Rule as the data show it, unless noted: active = inhibition above about 40%; inactive = the rest.

SMILES	TPT1 inh	PKA-R2B activ	Rpn11 inh	PKA-R1A act	CSN inh	HNF4A DNA FP	TPT1 inh confirm	RNase T1 inh	Rpn11 inh conf	MMP-2 inh	Thrombin FP
C[C@]12CCC[C@H](O1)c1c(cc3c(c1O)C(=O)c1c(O)cc(O)cc1C3=O)O2	80*	-9	+	-10	38*	69	89*	99*	47*	-14	-10
CN1c2ccccc2C(=O)/C(=C\Nc2ncccn2)S1(=O)=O	-4	5	i	8	0	0	.	.	.	.	.
CCN1C(=S)SC(=O)C1=C1C=C(C)N(Cc2ccco2)C(C)=C1	163*	-3	+	-6	17	36	126*	131*	2	4	34
CCN(CC)CCNS(=O)(=O)c1ccc2c3c(cccc13)C(=O)N2	2	0	i	-3	5	-1	.	.	.	.	.
COc1ccc(CCNC(=O)CC(=O)N/N=C/c2ccc(C(=O)O)cc2)cc1OC	2	-15	i	-9	0	1	.	.	.	.	.
CSc1nsc(/C=C/Nc2ccc(F)cc2F)c1C#N	54*	4	+	-3	31	42*	72*	89*	-20	-13	-21
CCOC(=O)c1ccc(/C=C2/C=C(c3ccccc3)N(c3ccc(Cl)c(C(=O)O)c3)C2=O)cc1	62*	15	+	-1	29	-12	74*	80*	156*	-47	152*
COCCN=c1scc(-c2cc(OC)c(OC)c(OC)c2)n1/N=C/c1c(C)[nH]c2ccccc12	44*	-13	+	-8	12	31	60*	71*	56*	23	27
CN(C)c1ccc(C(CNS(=O)(=O)c2ccc3ccccc3c2)N2CCOCC2)cc1 (stereo unspecified)	1	-1	i	2	-5	-2	.	.	.	.	.
O=C(O)CN1C(=O)/C(=C\c2ccccc2OCc2ccc(Cl)cc2)SC1=S	1	-3	i	-11	5	-5	.	.	.	.	.
O=[N+]([O-])c1ccc(N/N=C/c2cn(-c3ccccc3)nc2-c2ccccc2)cc1	118*	8	+	0	16	28	103*	111*	26	-20	10
COc1ccc(OC)c(NC(=O)CSc2sc3c(O)cc(=O)[nH]c3c2C#N)c1	5	7	i	0	11	-22	.	.	.	.	.
COc1ccc(/C=c2\s/c(=C\C(=O)C(C)(C)C)[nH]c2=O)cc1O	2	-8	i	0	1	8	.	.	.	.	.
CCCCCCN1C=CC=C/C1=C/C=C(C#N)C#N	62*	5	+	1	13	22	80*	89*	37	15	52*
Cc1ccccc1S(=O)(=O)NC(=O)C1(C)CCN1C(=O)c1c(C)noc1C (stereo unspecified)	.	.	i	.	0	-4	.	.	.	.	.
Nc1c(C(=O)Nc2ccccc2F)sc2nc(-c3ccco3)ccc12	31*	0	+	-3	19	20	27*	38*	12	-29	11
Cc1ccc(S(=O)(=O)Nc2cc(C)cn(Cc3ccc(F)cc3)c2=O)cc1	24*	4	+	7	18	18	36*	47*	33	-19	59*
O=C(O)COc1ccccc1/C=C1\SC(=S)N(NC(=O)c2ccccc2O)C1=O	31*	3	+	-8	16	8	31*	40*	58*	-9	54*
CCN(CCO)c1ccc(N=Nc2cc(C)[nH]n2)cc1	25*	-1	+	3	17	47*	34*	42*	42*	-13	36
N#C/C(=C(/O)c1ccc([N+](=O)[O-])o1)c1nc2ccccc2[nH]1	-6	-3	i	-9	4	-5	.	.	.	.	.
COCC(=O)N1CCC(Oc2ccc(C(=O)NCc3cnc(C)cn3)cc2)CC1	-1	3	i	-2	-4	-1	.	.	.	.	.
CCOC1=C/C(=C/c2c(N)n3nc(S(=O)(=O)CC)sc3nc2=O)C=CC1=O	28*	8	+	4	33	22	56*	59*	65*	-8	46*
CCc1nc2ccc(C(=O)NCCc3ccccn3)cn2c1N(C)Cc1cccs1	.	.	i	.	-1	1	.	.	.	.	.
CCOc1cc(C2C(C#N)=C(N)Oc3cc(N)ccc32)ccc1O (stereo unspecified)	7	5	i	-15	7	8	.	.	.	.	.
O=C(Nc1nccs1)c1ccc(-c2ccc([N+](=O)[O-])cc2)o1	37*	-7	+	-4	17	29	34*	48*	-14	-4	+
SMILES	TPT1 inh	PKA-R2B activ	Rpn11 inh	PKA-R1A act	CSN inh	HNF4A DNA FP	TPT1 inh confirm	RNase T1 inh	Rpn11 inh conf	MMP-2 inh	Thrombin FP
CC(C)n1c(CSCc2ccc(Cl)cc2Cl)n[nH]c1=S	7	-2	i	-10	-4	-2	.	.	.	.	.
Cc1ccccc1N=C1NC(=O)/C(=C/c2cccn2C)S1	38*	-3	+	-6	5	22	28*	39*	40	5	44*
O=C(C1=C(O)C(=O)N(c2ncccn2)C1c1ccc(Cl)c(Cl)c1)c1ccco1 (stereo unspecified)	28*	-6	+	3	48*	14	30*	39*	23	-5	20
COc1cc(/C=C/c2nc3ccccc3c(=O)[nH]2)cc(Br)c1O	50*	7	+	-3	38*	35	79*	78*	43*	-23	19
COc1cc(NC2=Nc3cccc4cccc2c34)cc(OC)c1OC	31*	-10	+	-16	4	9	32*	43*	40	16	24
CCN1C(=S)SC(=O)C1=C1C=C(C)OC(C)=C1	4	-8	.	-14	-18	-15	.	.	.	.	.
COc1cc(/C=C(/C#N)C(=O)NC(C)c2ccccc2)cc(OC)c1O (stereo unspecified)	66*	6	+	1	18	3	107*	108*	22	-12	8
O=[N+]([O-])c1cc(C(F)(F)F)ccc1NCCCN1CCOCC1	-3	-2	i	-5	-3	6	.	.	.	.	.

Source: PubChem (several laboratories)
